Laboratory results published in ChEMBL document CHEMBL3593170 (J Nat Prod, 2015).
Calls of active or inactive are those of the source. No cut-off for these calls is given here.

Columns and labels:
[1] = target: T1, Transient receptor potential cation channel subfamily A member 1 (Homo sapiens, UniProt O75762); assay: Activation of human TRPA1 expressed in TREx-HEK cells at 1 uM in presence of TRPA1 antagonist HC030031 by Fluo-4 AM dye-based Ca2+ imaging assay; assay type: cell-based
Procedure, shortened: (§1)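 Tetracycline-induced (1 μg/mL, 24 h after seeding) TREx HEK cells stably expressing hTRPA1, or TREx HEK cells not expressing TRPA1; Fluo-4 AM 3 μM loading 1 h 37 °C; Ca2+ change read at 37 °C. Response as % of 5 μM ionomycin; mean ± SEM, n = 3−8.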

[2] = target: T2, Transient receptor potential cation channel subfamily V member 1 (Homo sapiens, UniProt Q8NER1); assay: Activation of human TRPV1 expressed in TREx-HEK cells by Fluo-4 AM dye-based Ca2+ imaging assay; assay type: cell-based
T2 sequence (Q8NER1 whole entry): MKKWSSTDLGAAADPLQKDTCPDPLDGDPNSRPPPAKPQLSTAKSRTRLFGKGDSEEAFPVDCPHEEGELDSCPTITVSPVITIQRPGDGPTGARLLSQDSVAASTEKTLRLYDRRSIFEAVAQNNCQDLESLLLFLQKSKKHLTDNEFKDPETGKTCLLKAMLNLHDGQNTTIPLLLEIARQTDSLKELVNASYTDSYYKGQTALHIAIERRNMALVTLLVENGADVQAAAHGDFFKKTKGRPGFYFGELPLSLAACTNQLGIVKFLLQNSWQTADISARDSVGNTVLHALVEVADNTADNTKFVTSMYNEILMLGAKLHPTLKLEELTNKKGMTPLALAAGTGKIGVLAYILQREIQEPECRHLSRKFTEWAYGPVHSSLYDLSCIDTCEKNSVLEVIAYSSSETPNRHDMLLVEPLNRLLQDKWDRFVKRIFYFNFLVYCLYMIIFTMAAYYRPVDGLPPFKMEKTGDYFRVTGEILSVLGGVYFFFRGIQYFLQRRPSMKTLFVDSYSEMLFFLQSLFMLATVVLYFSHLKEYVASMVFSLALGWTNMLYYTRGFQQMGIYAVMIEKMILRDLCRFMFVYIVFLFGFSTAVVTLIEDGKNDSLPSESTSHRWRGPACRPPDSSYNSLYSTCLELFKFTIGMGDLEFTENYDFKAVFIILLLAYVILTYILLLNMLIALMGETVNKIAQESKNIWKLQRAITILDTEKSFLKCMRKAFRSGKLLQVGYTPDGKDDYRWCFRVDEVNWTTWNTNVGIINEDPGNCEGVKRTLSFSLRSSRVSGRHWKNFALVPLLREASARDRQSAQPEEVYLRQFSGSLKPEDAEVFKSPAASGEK

[3] = target: T2, Transient receptor potential cation channel subfamily V member 1; assay: Activation of human TRPV1 expressed in TREx-HEK cells at 300 uM by Fluo-4 AM dye-based Ca2+ imaging assay; assay type: cell-based
Procedure, shortened: (§2)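 TREx HEK cells stably expressing hTRPV1 (tetracycline 1 μg/mL induction) or parental TREx HEK cells lacking TRPV1, Fluo-4 AM (3 μM, 1 h, 37 °C) loaded; compounds at 300 μM, capsazepine 30 μM co-added where stated; Ca2+ at 37 °C as % of 5 μM ionomycin; mean ± SEM, n = 3−7.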

[4] = target: T1, Transient receptor potential cation channel subfamily A member 1; assay: Activation of human TRPA1 expressed in TREx-HEK cells by Fluo-4 AM dye-based Ca2+ imaging assay relative to 100 uM ITC; assay type: cell-based
[5] = Effect on Ca2+ response in TREx-HEK cells at 1 uM by Fluo-4 AM dye-based Ca2+ imaging assay; assay type: ADME, cell-based; settings: human; procedure, shortened: as §1
[6] = target: Transient receptor potential cation channel subfamily M member 8 (Mus musculus) (UniProt Q8R4D5); assay: Agonist activity at mouse TRPM8 expressed in TREx-HEK cells at 300 uM by Fluo-4 AM dye-based Ca2+ imaging assay; assay type: cell-based
Sequence of Transient receptor potential cation channel subfamily M member 8 (Mus musculus) (Q8R4D5 whole entry): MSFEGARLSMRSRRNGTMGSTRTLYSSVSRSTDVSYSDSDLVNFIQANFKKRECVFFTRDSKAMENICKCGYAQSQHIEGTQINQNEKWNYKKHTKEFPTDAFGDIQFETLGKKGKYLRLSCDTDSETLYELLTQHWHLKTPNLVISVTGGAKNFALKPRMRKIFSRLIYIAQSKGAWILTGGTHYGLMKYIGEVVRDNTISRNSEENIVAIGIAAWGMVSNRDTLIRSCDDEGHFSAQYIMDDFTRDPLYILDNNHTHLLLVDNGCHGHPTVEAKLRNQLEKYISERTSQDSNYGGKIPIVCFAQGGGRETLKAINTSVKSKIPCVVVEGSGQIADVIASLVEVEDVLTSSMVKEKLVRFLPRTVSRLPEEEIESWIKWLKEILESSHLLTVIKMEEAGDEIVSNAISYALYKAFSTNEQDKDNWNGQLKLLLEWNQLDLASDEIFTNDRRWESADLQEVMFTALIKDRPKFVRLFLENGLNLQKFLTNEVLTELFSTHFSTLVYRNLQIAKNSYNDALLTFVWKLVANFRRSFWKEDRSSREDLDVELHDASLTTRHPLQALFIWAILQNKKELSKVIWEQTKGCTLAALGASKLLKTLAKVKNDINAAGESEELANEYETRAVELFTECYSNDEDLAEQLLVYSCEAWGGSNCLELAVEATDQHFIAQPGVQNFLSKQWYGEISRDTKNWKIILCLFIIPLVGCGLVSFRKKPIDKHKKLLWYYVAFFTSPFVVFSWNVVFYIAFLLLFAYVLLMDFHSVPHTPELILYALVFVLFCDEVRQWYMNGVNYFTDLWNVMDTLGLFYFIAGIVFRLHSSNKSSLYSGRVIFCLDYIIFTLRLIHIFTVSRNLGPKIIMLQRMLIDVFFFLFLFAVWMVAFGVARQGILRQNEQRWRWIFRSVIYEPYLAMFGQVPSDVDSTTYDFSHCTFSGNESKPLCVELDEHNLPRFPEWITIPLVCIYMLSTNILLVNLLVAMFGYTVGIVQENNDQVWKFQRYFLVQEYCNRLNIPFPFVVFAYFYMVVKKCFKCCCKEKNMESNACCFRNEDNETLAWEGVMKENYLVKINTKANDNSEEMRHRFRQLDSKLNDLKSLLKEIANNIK
Procedure, shortened: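 Mouse TRPM8 stably expressed in TREx HEK cells, induced with 1 μg/mL tetracycline; Fluo-4 AM 3 μM loading, 1 h, 37 °C; compounds 300 μM freshly diluted from DMSO; Ca2+ change read at 37 °C; ionomycin 5 μM for maximum fluorescence; menthol 100 μM agonist control, BCTC 10 μM antagonist.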

[7] = target: T1, Transient receptor potential cation channel subfamily A member 1; assay: Activation of human TRPA1 expressed in TREx-HEK cells at 1 uM by Fluo-4 AM dye-based Ca2+ imaging assay; assay type: cell-based; procedure, shortened: as §1
[8] = target: T1, Transient receptor potential cation channel subfamily A member 1; assay: Activation of human TRPA1 expressed in TREx-HEK cells by Fluo-4 AM dye-based Ca2+ imaging assay; assay type: cell-based
[9] = target: T2, Transient receptor potential cation channel subfamily V member 1; assay: Activation of human TRPV1 expressed in TREx-HEK cells by Fluo-4 AM dye-based Ca2+ imaging assay relative to 10 uM capsaicin; assay type: cell-based
[10] = target: T2, Transient receptor potential cation channel subfamily V member 1; assay: Activation of human TRPV1 expressed in TREx-HEK cells at 300 uM in presence of TRPV1 antagonist CPZ by Fluo-4 AM dye-based Ca2+ imaging assay; assay type: cell-based; procedure, shortened: as §2
[11] = Effect on Ca2+ response in TREx-HEK cells at 300 uM by Fluo-4 AM dye-based Ca2+ imaging assay; assay type: ADME, cell-based; settings: human; procedure, shortened: as §2
[12] = target: T1, Transient receptor potential cation channel subfamily A member 1; assay: Activation of human TRPA1 expressed in TREx-HEK cells at 30 uM by Fluo-4 AM dye-based Ca2+ imaging assay; assay type: cell-based
Procedure, shortened: as §1, with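 “°C. Compounds in DMSO, diluted in measuring buffer just before addition; 1 μM (30 μM for one compound); HC030031 30 μM co-added where stated.” for “°C.”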

[13] = Effect on Ca2+ response in TREx-HEK cells at 30 uM by Fluo-4 AM dye-based Ca2+ imaging assay; assay type: ADME, cell-based; settings: human
Procedure, shortened: as §1, with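 “°C. Compounds in DMSO, diluted in measuring buffer just before addition; 1 μM (30 μM for one compound); HC030031 30 μM co-added where stated.” for “°C.”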

[14] = target: T1, Transient receptor potential cation channel subfamily A member 1; assay: Activation of human TRPA1 expressed in TREx-HEK cells at 30 uM in presence of TRPA1 antagonist HC030031 by Fluo-4 AM dye-based Ca2+ imaging assay; assay type: cell-based

T1 sequence (O75762 whole entry): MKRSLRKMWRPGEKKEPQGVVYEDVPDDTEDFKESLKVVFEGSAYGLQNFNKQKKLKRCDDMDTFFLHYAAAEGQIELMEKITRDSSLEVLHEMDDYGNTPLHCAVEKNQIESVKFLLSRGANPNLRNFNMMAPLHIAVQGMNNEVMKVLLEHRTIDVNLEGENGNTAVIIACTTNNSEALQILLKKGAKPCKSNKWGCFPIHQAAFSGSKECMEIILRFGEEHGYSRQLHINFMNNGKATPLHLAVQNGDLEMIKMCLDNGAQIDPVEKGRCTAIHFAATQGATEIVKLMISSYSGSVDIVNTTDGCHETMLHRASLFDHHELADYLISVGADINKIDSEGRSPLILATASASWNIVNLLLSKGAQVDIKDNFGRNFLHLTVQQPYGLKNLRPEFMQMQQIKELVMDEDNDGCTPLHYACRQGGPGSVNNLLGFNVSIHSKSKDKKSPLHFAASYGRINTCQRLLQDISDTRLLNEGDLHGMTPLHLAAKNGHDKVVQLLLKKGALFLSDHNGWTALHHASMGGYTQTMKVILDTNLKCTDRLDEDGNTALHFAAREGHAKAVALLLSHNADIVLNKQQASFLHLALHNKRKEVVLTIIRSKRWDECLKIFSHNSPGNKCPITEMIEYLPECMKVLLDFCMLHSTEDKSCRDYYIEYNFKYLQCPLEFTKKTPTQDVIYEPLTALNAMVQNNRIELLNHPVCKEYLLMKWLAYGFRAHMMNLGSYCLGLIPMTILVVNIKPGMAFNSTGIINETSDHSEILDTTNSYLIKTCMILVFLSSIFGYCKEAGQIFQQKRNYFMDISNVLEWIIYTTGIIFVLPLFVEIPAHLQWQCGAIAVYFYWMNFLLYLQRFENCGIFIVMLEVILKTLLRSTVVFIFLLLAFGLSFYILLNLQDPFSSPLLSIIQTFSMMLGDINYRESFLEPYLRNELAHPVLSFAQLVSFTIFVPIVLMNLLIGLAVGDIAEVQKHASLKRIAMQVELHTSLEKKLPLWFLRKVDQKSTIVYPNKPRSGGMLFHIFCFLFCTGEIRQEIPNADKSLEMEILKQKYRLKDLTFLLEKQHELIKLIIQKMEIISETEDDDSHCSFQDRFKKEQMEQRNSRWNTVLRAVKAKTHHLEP

Row | SMILES | Activity [1] | EC50 ([2]; trex-hek) | Activity [3] | max activation [4] | Activity [5] | Activity [6] | Activity [7] | EC50 [8] | max activation [9] | EC50 ([2]; read-out: EC50) | Activity [10] | Activity [11] | Activity [12] | Activity [13] | Activity [14]
1 | CSCCCCCN=C=S | inactive | Not Active | inactive | 92% | Non-toxic | inactive | Active | 500 nM | inactive | – | – | – | – | – | –
2 | C=CCN=C=S [ALLYL ISOTHIOCYANATE] | inactive | – | Active | 97% | Non-toxic | inactive | Active | – | 25% | 160000 nM | inactive | Non-toxic | – | – | –
3 | C=CCCCCN=C=S | inactive | Not Active | inactive | 93% | Non-toxic | inactive | Active | 1040 nM | inactive | – | – | – | – | – | –
4 | CCC(C)N=C=S (centres undefined) | inactive | – | Active | 88% | Non-toxic | inactive | Active | 680 nM | 62% | 100000 nM | inactive | Non-toxic | – | – | –
5 | Oc1ccc(CN=C=S)cc1 | – | – | Active | 96% | – | inactive | – | 20000 nM | 63% | 170000 nM | inactive | Non-toxic | Active | Non-toxic | inactive
6 | CSCCCN=C=S | inactive | Not Active | inactive | 94% | Non-toxic | inactive | Active | 450 nM | inactive | – | – | – | – | – | –
7 | S=C=NCc1ccccc1 [BENZYL ISOTHIOCYANATE] | inactive | – | Active | 95% | Non-toxic | inactive | Active | 250 nM | 49% | 223000 nM | inactive | Non-toxic | – | – | –
8 | CSCCCCCCCN=C=S | inactive | Not Active | inactive | 90% | Non-toxic | inactive | Active | 610 nM | inactive | – | – | – | – | – | –
9 | C=CCCN=C=S | inactive | Not Active | inactive | 95% | Non-toxic | inactive | Active | 360 nM | inactive | – | – | – | – | – | –
10 | CC(C)N=C=S [ISOPROPYL ISOTHIOCYANATE] | inactive | – | Active | 82% | Non-toxic | inactive | Active | 530 nM | 50% | 100000 nM | inactive | Non-toxic | – | – | –
11 | CSCCCCCCN=C=S | inactive | Not Active | inactive | 92% | – | inactive | Active | 580 nM | inactive | – | – | – | – | – | –
12 | C=CCCCCCN=C=S | inactive | Not Active | inactive | 90% | Non-toxic | inactive | Active | 1050 nM | inactive | – | – | – | – | – | –
13 | CC(C)CN=C=S | inactive | Not Active | – | 89% | Non-toxic | inactive | Active | 690 nM | inactive | – | – | – | – | – | –
14 | S=C=NCCc1ccccc1 [PHENETHYLISOTHIOCYANATE] | inactive | – | Active | 94% | Non-toxic | inactive | Active | 370 nM | 43% | 180000 nM | inactive | Non-toxic | – | – | –
15 | C=CCCCN=C=S | inactive | Not Active | inactive | 90% | Non-toxic | inactive | Active | 540 nM | inactive | – | – | – | – | – | –
